Measurements from ChEMBL document CHEMBL1122616, “Latent inhibitors of aldehyde dehydrogenase as alcohol deterrent agents” (J Med Chem, 1984).

Biological target: T1, Aldehyde dehydrogenase 1A1 (Rattus norvegicus) (UniProt P51647)
T1 sequence (whole entry): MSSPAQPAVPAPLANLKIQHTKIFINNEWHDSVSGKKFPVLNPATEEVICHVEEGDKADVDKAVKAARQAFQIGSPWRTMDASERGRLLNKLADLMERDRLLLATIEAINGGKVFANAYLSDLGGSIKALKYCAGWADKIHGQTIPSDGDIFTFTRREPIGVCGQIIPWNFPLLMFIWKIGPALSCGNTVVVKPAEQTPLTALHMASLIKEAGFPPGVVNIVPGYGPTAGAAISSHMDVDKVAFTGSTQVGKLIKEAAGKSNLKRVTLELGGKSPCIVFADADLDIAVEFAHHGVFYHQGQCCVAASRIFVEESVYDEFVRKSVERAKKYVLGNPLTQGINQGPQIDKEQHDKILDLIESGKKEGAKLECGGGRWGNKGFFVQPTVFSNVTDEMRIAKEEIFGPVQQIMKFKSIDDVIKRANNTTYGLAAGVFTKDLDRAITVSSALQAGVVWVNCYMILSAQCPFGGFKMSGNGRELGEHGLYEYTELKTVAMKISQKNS
Assay: Evaluated in vivo for inhibition of liver mitochondrial aldehyde dehydrogenase activity 2 hour after administering into rats, at a dose of 1.25 mmol/kg
Type: organism-based
Settings: scale: nmol of acetaldehyde(AcH) oxide per minute per mg of protein
Procedure, shortened: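 Rats given 1.25 mmol/kg ip; controls given saline. Killed 2 h later. Intact liver mitochondria prepared at 0 °C and kept cold until assay. After 5-min preincubation at 38 °C, 200 nmol AcH added. Quenched after 5 min with HClO₄. Activity given as nmol AcH oxidized/min/mg protein (Lowry), mean ± SEM.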

CN(Cc1ccccc1)C1CC1
Activity: 3.48

c1ccc(CNC2CC2)cc1
Activity: 2.68
